In one test the target is T1, Melanocortin receptor 5 (Homo sapiens, UniProt P33032). Briefly: Displacement of [125I][Nle4,D-Phe7]alpha-MSH from human MC5 receptor expressed in HEK293 cells. The format is cell-based.
T1 sequence (P33032 whole entry): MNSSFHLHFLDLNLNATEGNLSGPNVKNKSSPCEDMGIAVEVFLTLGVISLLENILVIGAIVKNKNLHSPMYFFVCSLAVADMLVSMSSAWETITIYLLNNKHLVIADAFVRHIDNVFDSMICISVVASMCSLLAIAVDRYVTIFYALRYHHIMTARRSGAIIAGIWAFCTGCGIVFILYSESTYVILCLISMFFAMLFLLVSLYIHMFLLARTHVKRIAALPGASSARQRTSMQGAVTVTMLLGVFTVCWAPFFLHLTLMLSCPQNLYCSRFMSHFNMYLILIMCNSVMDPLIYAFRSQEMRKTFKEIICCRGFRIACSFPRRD
Conditions: not given
The procedure, abridged:
(§1)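 Whole stably transfected HEK293 cells seeded 48 h before assay at 50000 cells/well. Binding buffer: MEM, 25 mM HEPES pH 7.4, 0.2% BSA, 1 mM 1,10-phenanthroline, leupeptin, bacitracin. Cells washed, lysed with NaOH/Triton X-100, gamma-counted. IC50 is mean of two triplicate experiments.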
T4 sequence (Q01726 whole entry): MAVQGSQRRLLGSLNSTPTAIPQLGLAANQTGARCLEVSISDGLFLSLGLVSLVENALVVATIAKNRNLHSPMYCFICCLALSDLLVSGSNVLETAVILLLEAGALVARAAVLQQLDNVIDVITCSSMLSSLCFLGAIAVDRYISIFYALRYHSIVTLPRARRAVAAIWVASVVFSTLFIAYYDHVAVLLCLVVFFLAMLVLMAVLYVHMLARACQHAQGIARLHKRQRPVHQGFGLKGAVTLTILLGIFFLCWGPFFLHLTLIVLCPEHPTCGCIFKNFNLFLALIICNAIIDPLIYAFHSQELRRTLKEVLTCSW
T3 sequence (P32245 whole entry): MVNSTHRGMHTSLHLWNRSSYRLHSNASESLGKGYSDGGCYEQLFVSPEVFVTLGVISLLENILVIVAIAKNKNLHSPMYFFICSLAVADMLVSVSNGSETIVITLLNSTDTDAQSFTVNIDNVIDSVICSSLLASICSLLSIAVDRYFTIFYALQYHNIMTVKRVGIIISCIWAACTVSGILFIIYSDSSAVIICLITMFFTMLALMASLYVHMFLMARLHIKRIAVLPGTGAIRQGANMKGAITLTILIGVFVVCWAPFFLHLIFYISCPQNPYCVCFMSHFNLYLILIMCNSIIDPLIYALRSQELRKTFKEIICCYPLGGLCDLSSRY
For `NC(=O)[C@@H]1CCCCNC(=O)c2nccnc2C(=O)N[C@H](Cc2ccc3ccccc3c2)C(=O)N[C@@H](CCCN=C(N)N)C(=O)N[C@@H](Cc2c[nH]c3ccccc23)C(=O)N1`, the IC50 stood at 230 nM.

In the case of `NC(=O)[C@@H]1CCCCNC(=O)CCCC(=O)N2CCC[C@H]2C(=O)N[C@H](Cc2ccccc2)C(=O)N[C@@H](CCCN=C(N)N)C(=O)N[C@@H](Cc2c[nH]c3ccccc23)C(=O)N1`, the IC50 stood at 870 nM.

Compound `CCCC[C@@H]1NC(=O)CCC(=O)NCCCC[C@@H](C(N)=O)NC(=O)[C@H](Cc2c[nH]c3ccccc23)NC(=O)[C@H](CCCN=C(N)N)NC(=O)[C@@H](Cc2ccc3ccccc3c2)NC1=O` had an IC50 of 17 nM.

Another test deals with T2, Melanocortin receptor 3 (Homo sapiens, UniProt P41968). Briefly: Antagonist activity at human MC3 receptor expressed in HEK293 cells assessed as inhibition of MT2 induced intracellular cAMP accumulation. The format is functional, cell-based. Particulars: read-out: pA2 (converted).
T2 sequence (P41968 whole entry): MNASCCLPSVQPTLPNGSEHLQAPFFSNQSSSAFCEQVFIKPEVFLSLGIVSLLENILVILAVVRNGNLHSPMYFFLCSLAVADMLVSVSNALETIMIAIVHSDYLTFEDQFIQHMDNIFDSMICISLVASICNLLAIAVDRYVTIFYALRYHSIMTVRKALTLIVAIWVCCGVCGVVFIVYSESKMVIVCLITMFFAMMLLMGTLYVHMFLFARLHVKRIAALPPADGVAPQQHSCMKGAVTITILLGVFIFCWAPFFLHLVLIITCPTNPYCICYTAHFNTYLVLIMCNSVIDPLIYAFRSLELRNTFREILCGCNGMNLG
Consider `CCCC[C@@H]1NC(=O)CCC(=O)NCCCC[C@@H](C(N)=O)NC(=O)[C@H](Cc2c[nH]c3ccccc23)NC(=O)[C@H](CCCN=C(N)N)NC(=O)[C@@H](Cc2ccc3ccccc3c2)NC1=O`, for which the Kb was 5.01 nM.

Another test deals with T1, Melanocortin receptor 5. Put plainly: Antagonist activity at human MC5 receptor expressed in HEK293 cells assessed as inhibition of MT2 induced intracellular cAMP accumulation. The format is functional, cell-based. Particulars: read-out: pA2 (converted).
As for `CCCC[C@@H]1NC(=O)CCC(=O)NCCCC[C@@H](C(N)=O)NC(=O)[C@H](Cc2c[nH]c3ccccc23)NC(=O)[C@H](CCCN=C(N)N)NC(=O)[C@@H](Cc2ccc3ccccc3c2)NC1=O`, the Kb is 2 nM.

Another test concerns the target T3, Melanocortin receptor 4 (Homo sapiens, UniProt P32245). Put plainly: Agonist activity at human MC4 receptor expressed in HEK293 cells assessed as intracellular cAMP accumulation.
Conditions: not given
The class given is functional, cell-based. The essentials: (§2)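 HEK293 cells stably transfected with the receptor, seeded 48 h ahead at 50000 cells/well. Preincubated 1 min at 37 °C in Earle's balanced salt solution with 0.5 mM IBMX, then exposed to peptide for 3 min at 37 °C. cAMP measured by [3H]cAMP/PKA competition against a standard curve.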
Consider `NC(=O)[C@@H]1CCCCNC(=O)CCCC(=O)N2CCC[C@H]2C(=O)N[C@H](Cc2ccccc2)C(=O)N[C@@H](CCCN=C(N)N)C(=O)N[C@@H](Cc2c[nH]c3ccccc23)C(=O)N1`, for which the EC50 is greater than 2000 nM.

The next test has as its target T4, Melanocyte-stimulating hormone receptor (Homo sapiens, UniProt Q01726). Briefly: Agonist activity at human MC1 receptor expressed in HEK293 cells assessed as intracellular cAMP accumulation. The class given is functional, cell-based.
Conditions: not given
The essentials:
(§3)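 Stably transfected HEK293 cells seeded 48 h before assay at 50000 cells/well. Cells preincubated 1 min at 37 °C in Earle's balanced salt solution with 0.5 mM IBMX, then exposed to varying peptide concentrations for 3 min at 37 °C. Cells boiled 7 min, cAMP quantified by [3H]cAMP/PKA competition against a standard curve.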
With `NC(=O)[C@@H]1CCCCNC(=O)c2nccnc2C(=O)N[C@H](Cc2ccc3ccccc3c2)C(=O)N[C@@H](CCCN=C(N)N)C(=O)N[C@@H](Cc2c[nH]c3ccccc23)C(=O)N1`, the EC50 is greater than 3000 nM.

Consider `CCCC[C@@H]1NC(=O)CCC(=O)NCCCC[C@@H](C(N)=O)NC(=O)[C@H](Cc2c[nH]c3ccccc23)NC(=O)[C@H](CCCN=C(N)N)NC(=O)[C@@H](Cc2ccc3ccccc3c2)NC1=O`, for which the concentration for a half-maximal effect (EC50) is greater than 1000 nM.

In a further test the target is T3, Melanocortin receptor 4. Briefly: biochemical. The format is cell-based, HEK293.
Conditions: not given
Take `NC(=O)[C@@H]1CCCCNC(=O)c2nccnc2C(=O)N[C@H](Cc2ccc3ccccc3c2)C(=O)N[C@@H](CCCN=C(N)N)C(=O)N[C@@H](Cc2c[nH]c3ccccc23)C(=O)N1`: the concentration for half-maximal inhibition (IC50) was greater than 1000 nM.

`NC(=O)[C@@H]1CCCCNC(=O)CCCC(=O)N2CCC[C@H]2C(=O)N[C@H](Cc2ccccc2)C(=O)N[C@@H](CCCN=C(N)N)C(=O)N[C@@H](Cc2c[nH]c3ccccc23)C(=O)N1` showed an IC50 greater than 1000 nM.

Turning to `CCCC[C@@H]1NC(=O)CCC(=O)NCCCC[C@@H](C(N)=O)NC(=O)[C@H](Cc2c[nH]c3ccccc23)NC(=O)[C@H](CCCN=C(N)N)NC(=O)[C@@H](Cc2ccc3ccccc3c2)NC1=O`, the half-inhibitory concentration (IC50) stood at 300 nM.

For the next test, the target named is T1, Melanocortin receptor 5. Briefly: Agonist activity at human MC5 receptor expressed in HEK293 cells assessed as intracellular cAMP accumulation. The format is functional, cell-based.
Conditions: not given
The procedure, abridged: as §2
In the case of `NC(=O)[C@@H]1CCCCNC(=O)CCCC(=O)N2CCC[C@H]2C(=O)N[C@H](Cc2ccccc2)C(=O)N[C@@H](CCCN=C(N)N)C(=O)N[C@@H](Cc2c[nH]c3ccccc23)C(=O)N1`, the concentration giving a half-maximal response (EC50) came to 570 nM.

The target of another test is T4, Melanocyte-stimulating hormone receptor. Put plainly: Displacement of [125I][Nle4,D-Phe7]alpha-MSH from human MC1 receptor expressed in HEK293 cells. The format is cell-based.
Conditions: not given
The procedure, abridged:
as §1
With `NC(=O)[C@@H]1CCCCNC(=O)c2nccnc2C(=O)N[C@H](Cc2ccc3ccccc3c2)C(=O)N[C@@H](CCCN=C(N)N)C(=O)N[C@@H](Cc2c[nH]c3ccccc23)C(=O)N1`, the IC50 turned out to be 707 nM.

In turn, `NC(=O)[C@@H]1CCCCNC(=O)CCCC(=O)N2CCC[C@H]2C(=O)N[C@H](Cc2ccccc2)C(=O)N[C@@H](CCCN=C(N)N)C(=O)N[C@@H](Cc2c[nH]c3ccccc23)C(=O)N1` displayed an IC50 greater than 10000 nM.

On to `CCCC[C@@H]1NC(=O)CCC(=O)NCCCC[C@@H](C(N)=O)NC(=O)[C@H](Cc2c[nH]c3ccccc23)NC(=O)[C@H](CCCN=C(N)N)NC(=O)[C@@H](Cc2ccc3ccccc3c2)NC1=O`, for which the half-inhibitory concentration (IC50) amounted to 2000 nM.

The next test has as its target T2, Melanocortin receptor 3. Briefly: biochemical.
Conditions: not given
The class given is cell-based, HEK293.
Compound `NC(=O)[C@@H]1CCCCNC(=O)c2nccnc2C(=O)N[C@H](Cc2ccc3ccccc3c2)C(=O)N[C@@H](CCCN=C(N)N)C(=O)N[C@@H](Cc2c[nH]c3ccccc23)C(=O)N1` showed a half-inhibitory concentration (IC50) of 23 nM.

Take `NC(=O)[C@@H]1CCCCNC(=O)CCCC(=O)N2CCC[C@H]2C(=O)N[C@H](Cc2ccccc2)C(=O)N[C@@H](CCCN=C(N)N)C(=O)N[C@@H](Cc2c[nH]c3ccccc23)C(=O)N1`: inhibition was half-maximal at 385 nM (IC50).

`CCCC[C@@H]1NC(=O)CCC(=O)NCCCC[C@@H](C(N)=O)NC(=O)[C@H](Cc2c[nH]c3ccccc23)NC(=O)[C@H](CCCN=C(N)N)NC(=O)[C@@H](Cc2ccc3ccccc3c2)NC1=O`: 12 nM corresponded to half-maximal inhibition (IC50).

The target of the next test is T2, Melanocortin receptor 3. Put plainly: Agonist activity at human MC3 receptor expressed in HEK293 cells assessed as intracellular cAMP accumulation. The class given is functional, cell-based.
Conditions: not given
The procedure, abridged:
as §3
`NC(=O)[C@@H]1CCCCNC(=O)CCCC(=O)N2CCC[C@H]2C(=O)N[C@H](Cc2ccccc2)C(=O)N[C@@H](CCCN=C(N)N)C(=O)N[C@@H](Cc2c[nH]c3ccccc23)C(=O)N1`: the EC50 is 29 nM.
